In ChEMBL document CHEMBL2146464, “Structure-activity relationship study of nitrosopyrimidines acting as antifungal agents” (Bioorg Med Chem, 2012) one finds MIC and Activity data, which are given here for 17 compounds.

The test system of assay [1] is Candida albicans. The experiment in a line: Antifungal activity against Candida albicans ATCC 10231 after 48 hrs by NCCLS broth microdilution method. The format is functional. Particulars: ATCC 10231, 48 h, read-out: MIC100. The method in brief: (§1)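 Yeast MIC by NCCLS M27-A3 broth microdilution in RPMI-1640 buffered to pH 7.0 with MOPS. Twofold dilutions of 250–0.98 µg/mL, final DMSO ≤1%. Inoculum 1–5 × 10³ CFU/mL. Incubated at 30 °C in a moist dark chamber. Read visually at 48 h. MIC100 is the lowest concentration with no visible growth versus drug-free control.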
On the technique in general: In broth dilution the organism is exposed to a series of concentrations in liquid medium.

The test system of assay [2] is Candida tropicalis. The experiment in a line: Antifungal activity against Candida tropicalis after 48 hrs by NCCLS broth microdilution method. The conditions noted are these: read-out: MIC100. The format is functional. The method in brief:
as §1

Assay [3] relates to Cryptococcus neoformans. The experiment in a line: Antifungal activity against Cryptococcus neoformans ATCC 32264 after 48 hrs by NCCLS broth microdilution method. The format is functional. Particulars: ATCC 32264, 48 h, read-out: MIC100. The method in brief: as §1
Assay [4] concerns Aspergillus flavus. Nature of the assay: Antifungal activity against Aspergillus flavus ATCC 9170 by NCCLS broth microdilution method. The format is functional. Particulars: read-out: MIC100. The procedure, abridged:
(§2)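 MIC by broth microdilution per NCCLS M27-A3/M38-A2 in RPMI-1640 buffered to pH 7.0 with MOPS. Twofold dilutions from 250–0.98 µg/mL, final DMSO ≤1%. Inoculum 1–5 × 10³ CFU/mL. Incubated in a moist dark chamber, 30 °C for Aspergillus and 28–30 °C for dermatophytes. Read visually when control growth allowed. Endpoint is the lowest concentration giving total inhibition of visible growth (MIC100).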

The subject of assay [5] is Aspergillus fumigatus. Nature of the assay: Antifungal activity against Aspergillus fumigatus ATCC 26934 by NCCLS broth microdilution method. Particulars: read-out: MIC100. The format is functional. The method in brief: as §2
Assay [6] has as its system Aspergillus niger. Nature of the assay: Antifungal activity against Aspergillus niger ATCC 9029 by NCCLS broth microdilution method. The format is functional. The conditions noted are these: read-out: MIC100. The method in brief:
as §2

The test system of assay [7] is Nannizzia gypsea. Nature of the assay: Antifungal activity against Microsporum gypseum CCC 115 by NCCLS broth microdilution method. The format is functional. The conditions noted are these: read-out: MIC100. The procedure, abridged: as §2
Assay [8] concerns Trichophyton rubrum. Nature of the assay: Antifungal activity against Trichophyton rubrum CCC 110 by NCCLS broth microdilution method. The format is functional. Particulars: read-out: MIC100. The method in brief:
as §2

Assay [9] deals with Trichophyton mentagrophytes. Nature of the assay: Antifungal activity against Trichophyton mentagrophytes ATCC 9972 by NCCLS broth microdilution method. Particulars: read-out: MIC100. The format is functional. The method in brief:
as §2

For assay [10], the system named is Candida albicans. The experiment in a line: Antifungal activity against Candida albicans ATCC 10231 at 0.98 to 250 ug/mL after 48 hrs by NCCLS broth microdilution method. The format is functional, organism-based. The method in brief:
as §1

In assay [11] the test system is Candida tropicalis. Nature of the assay: Antifungal activity against Candida tropicalis at 0.98 to 250 ug/mL after 48 hrs by NCCLS broth microdilution method. The format is functional, organism-based. The procedure, abridged:
as §1

Assay [12] deals with Cryptococcus neoformans. Nature of the assay: Antifungal activity against Cryptococcus neoformans ATCC 32264 at 0.98 to 250 ug/mL after 48 hrs by NCCLS broth microdilution method. The format is functional, organism-based. The procedure, abridged: as §1
Assay [13] concerns Aspergillus flavus. The experiment in a line: Antifungal activity against Aspergillus flavus ATCC 9170 at 0.98 to 250 ug/mL by NCCLS broth microdilution method. The format is functional, organism-based. The procedure, abridged:
as §2

The subject of assay [14] is Aspergillus fumigatus. Nature of the assay: Antifungal activity against Aspergillus fumigatus ATCC 26934 at 0.98 to 250 ug/mL by NCCLS broth microdilution method. The format is functional, organism-based. The procedure, abridged: as §2
Assay [15] deals with Aspergillus niger. Nature of the assay: Antifungal activity against Aspergillus niger ATCC 9029 at 0.98 to 250 ug/mL by NCCLS broth microdilution method. The format is functional, organism-based. The procedure, abridged:
as §2

For assay [16], the system named is Nannizzia gypsea. Nature of the assay: Antifungal activity against Microsporum gypseum CCC 115 at 0.98 to 250 ug/mL by NCCLS broth microdilution method. The format is functional, organism-based. The method in brief: as §2
In assay [17] the test system is Trichophyton rubrum. The experiment in a line: Antifungal activity against Trichophyton rubrum CCC 110 at 0.98 to 250 ug/mL by NCCLS broth microdilution method. The format is functional, organism-based. The procedure, abridged:
as §2

Assay [18] has as its system Trichophyton mentagrophytes. Nature of the assay: Antifungal activity against Trichophyton mentagrophytes ATCC 9972 at 0.98 to 250 ug/mL by NCCLS broth microdilution method. The format is functional, organism-based. The procedure, abridged: as §2

Values after ≈ are worked out from the molar mass of the structure shown. Active and inactive are the calls of the source. No cut-off for these calls is given here.

Regarding `CN(C/C=C/C#CC(C)(C)C)Cc1cccc2ccccc12` [TERBINAFINE], the MIC in assay [1] stood at 0.98 µg/mL (≈ 3.36 µM); in assay [2], 1.95 µg/mL (≈ 6.69 µM); in [3] it was 0.49 µg/mL (≈ 1.68 µM); in assay [4] it was 0.98 µg/mL (≈ 3.36 µM); in assay [5] it was 0.98 µg/mL (≈ 3.36 µM); in [6], 1.96 µg/mL (≈ 6.73 µM). In addition, the MIC in [7] turned out to be 0.04 µg/mL (≈ 0.137 µM); in assay [8], 0.01 µg/mL (≈ 0.0343 µM); in [9], 0.03 µg/mL (≈ 0.103 µM).

`Nc1nc(NC(CO)C(=O)O)c(N=O)c(=O)[nH]1` (stereo not drawn): the result in assay [10], in assay [11], in assay [12], in assay [13], in assay [14] and in assay [15] was inactive. Moreover, the result in [16], in [17] and in [18] was inactive.

For the compound `CCOC(=O)CCNc1nc(N)nc(OC)c1N=O`, the outcome in assay [10], in [11], in assay [12], in assay [13], in assay [14] and in assay [15] was inactive. In addition, the outcome in assay [16], in assay [17] and in [18] was inactive.

As to `CCOC(=O)CNc1nc(N)nc(OC)c1N=O`, the result in assay [10], in [11], in [12], in assay [13], in assay [14] and in assay [15] was inactive. Further, the outcome in assay [16], in assay [17] and in [18] was inactive.

For the compound `CCCCNc1nc(N)nc(Nc2ccccc2)c1N=O`, the outcome in [10], in assay [11], in [12], in assay [13], in [14] and in assay [15] was inactive. Moreover, the result in assay [16], in assay [17] and in [18] was inactive.

With `CCOC(=O)C(C)Nc1nc(N)nc(OC)c1N=O` (stereo not drawn), the outcome in [10], in assay [11], in [12], in [13], in assay [14] and in assay [15] was inactive. For the same compound, the result in [16], in [17] and in assay [18] was inactive.

`CCOC(=O)CCNc1nc(N)nc(Nc2ccccc2)c1N=O`: the result in assay [10], in [11], in assay [12], in assay [13], in [14] and in assay [15] was inactive. For the same compound, the outcome in [16], in [17] and in [18] was inactive.

`CCC(C)C(Nc1nc(N)[nH]c(=O)c1N=O)C(=O)O` (stereo not drawn): the outcome in assay [10], in assay [11], in assay [12], in assay [13], in assay [14] and in assay [15] was inactive. Besides, the outcome in [16], in assay [17] and in [18] was inactive.

As for `COc1nc(N)nc2c1nnn2C12CC3CC(CC(C3)C1)C2`, the result in assay [10], in assay [11], in assay [12], in assay [13], in assay [14] and in [15] was inactive. The result in assay [16], in assay [17] and in assay [18] was inactive.

On to `COc1nc(N)nc2c1NC(=O)[C@H](Cc1ccccc1)N2`, for which the outcome in [10], in assay [11], in assay [12], in assay [13], in assay [14] and in [15] was inactive. Besides, the result in assay [16], in assay [17] and in [18] was inactive.

As for `COc1nc(NCCOC(C)=O)nc(Nc2cccc(Cl)c2)c1N=O`, the outcome in assay [10], in [11], in assay [12], in assay [13], in [14] and in assay [15] was inactive. Further, the outcome in assay [16], in [17] and in assay [18] was inactive.

Regarding `Nc1nc(NCc2ccccc2)c(N=O)c(NCc2ccccc2)n1`, the result in assay [10], in assay [11], in assay [12], in assay [13], in [14] and in [15] was inactive. Further, the result in assay [16], in assay [17] and in assay [18] was inactive.

For the compound `CC(C)Nc1nc(N)nc(NCc2ccccc2)c1N=O`, the result in assay [10], in assay [11], in assay [12], in assay [13], in assay [14] and in assay [15] was inactive. In addition, the result in assay [16], in assay [17] and in assay [18] was inactive.

For `CCOC(=O)[C@H](Cc1ccccc1)Nc1nc(N)nc(OCC2CCCCC2)c1N=O`, the result in [10], in assay [11], in assay [12], in [13], in [14] and in assay [15] was inactive. Besides, the outcome in [16], in [17] and in [18] was inactive.

With `CNc1nc(N)nc(NCc2ccccc2)c1N=O`, the result in [10], in [11], in assay [12], in [13], in assay [14] and in assay [15] was inactive. The outcome in [16], in assay [17] and in assay [18] was inactive.

For the compound `Nc1nc2c(c(OCC3CCCCC3)n1)NC(=O)[C@H](Cc1ccccc1)N2`, the outcome in assay [10], in [11], in assay [12], in assay [13], in [14] and in assay [15] was inactive. The result in assay [16], in [17] and in assay [18] was inactive.

`COc1nc(N)nc(NCCOCCO)c1N=O`: the result in assay [10], in assay [11], in assay [12], in assay [13], in assay [14] and in [15] was inactive. Besides, the result in assay [16], in assay [17] and in assay [18] was inactive.
